Reference: ChEMBL document CHEMBL1137383, “New efficient substrates for semicarbazide-sensitive amine oxidase/VAP-1 enzyme: analysis by SARs and computational docking” (J Med Chem, 2006)

B1: Amine oxidase [copper-containing] 3 (Homo sapiens), Q16853 (protein)
chain: MNQKTILVLLILAVITIFALVCVLLVGRGGDGGEPSQLPHCPSVSPSAQPWTHPGQSQLFADLSREELTAVMRFLTQRLGPGLVDAAQARPSDNCVFSVELQLPPKAAALAHLDRGSPPPAREALAIVFFGRQPQPNVSELVVGPLPHPSYMRDVTVERHGGPLPYHRRPVLFQEYLDIDQMIFNRELPQASGLLHHCCFYKHRGRNLVTMTTAPRGLQSGDRATWFGLYYNISGAGFFLHHVGLELLVNHKALDPARWTIQKVFYQGRYYDSLAQLEAQFEAGLVNVVLIPDNGTGGSWSLKSPVPPGPAPPLQFYPQGPRFSVQGSRVASSLWTFSFGLGAFSGPRIFDVRFQGERLVYEISLQEALAIYGGNSPAAMTTRYVDGGFGMGKYTTPLTRGVDCPYLATYVDWHFLLESQAPKTIRDAFCVFEQNQGLPLRRHHSDLYSHYFGGLAETVLVVRSMSTLLNYDYVWDTVFHPSGAIEIRFYATGYISSAFLFGATGKYGNQVSEHTLGTVHTHSAHFKVDLDVAGLENWVWAEDMVFVPMAVPWSPEHQLQRLQVTRKLLEMEEQAAFLVGSATPRYLYLASNHSNKWGHPRGYRIQMLSFAGEPLPQNSSMARGFSWERYQLAVTQRKEEEPSSSSVFNQNDPWAPTVDFSDFINNETIAGKDLVAWVTAGFLHIPHAEDIPNTVTVGNGVGFFLRPYNFFDEDPSFYSADSIYFRGDQDAGACEVNPLACLPQAAACAPDLPAFSHGGFSHN
B2: Amine oxidase [copper-containing] 3 (Mus musculus), O70423 (protein)
chain: MTQKTTLVLLALAVITIFALVCVLLAGRSGDGGGLSQPLHCPSVLPSVQPRTHPSQSQPFADLSPEELTAVMSFLTKHLGPGLVDAAQARPSDNCVFSVELQLPAKAAALAHLDRGGPPPVREALAIIFFGGQPKPNVSELVVGPLPHPSYMRDVTVERHGGPLPYYRRPVLDREYQDIEEMIFHRELPQASGLLHHCCFYKHQGQNLLTMTTAPRGLQSGDRATWFGLYYNLSGAGFYPHPIGLELLIDHKALDPALWTIQKVFYQGRYYESLTQLEDQFEAGLVNVVLVPNNGTGGSWSLKSSVPPGPAPPLQFHPQGPRFSVQGSQVSSSLWAFSFGLGAFSGPRIFDIRFQGERVAYEISVQEAIALYGGNSPASMSTCYVDGSFGIGKYSTPLIRGVDCPYLATYVDWHFLLESQAPKTLRDAFCVFEQNQGLPLRRHHSDFYSHYFGGVVGTVLVVRSVSTLLNYDYIWDMVFHPNGAIEVKFHATGYISSAFFFGAGEKFGNRVGAHTLGTVHTHSAHFKVDLDVAGLKNWAWAEDMAFVPTIVPWQPEYQMQRLQVTRKLLETEEEAAFPLGGATPRYLYLASNHSNKWGHRRGYRIQILSFAGKPLPQESPIEKAFTWGRYHLAVTQRKEEEPSSSSIFNQNDPWTPTVNFTDFISNETIAGEDLVAWVTAGFLHIPHAEDIPNTVTAGNSVGFFLRPYNFFDEDPSFHSADSIYFREGQDATACEVNPLACLSQTATCAPEIPAFSHGGFAYRDN

Tests used:
[1] = substrate: NCc1cccc(CNC(=O)CI)c1; assay: (§1) Binding affinity to human SSAO
Method in brief: (§2)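 Recombinant human VAP-1 (0.1 µg protein/assay), Amplex Red/HRP H2O2 fluorimetry in 0.2 mol/L phosphate pH 7.4, 37 °C, 50 min; semicarbazide-insensitive H2O2 subtracted. Km and Vmax from nonlinear Michaelis-Menten fit across substrate concentrations; means of four independent measurements.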

[2] = substrate: NCc1ccccc1; assay: as §1; method in brief: as §2
[3] = substrate: NCCc1ccc(F)cc1; assay: as §1; method in brief: as §2
[4] = substrate: NCc1ccc(F)cc1; assay: as §1; method in brief: as §2
[5] = substrate: C=CCOC(=O)NCc1cccc(CN)c1; assay: as §1; method in brief: as §2
[6] = substrate: NCc1cccc(CNC(=O)c2ccccc2)c1; assay: as §1; method in brief: as §2
[7] = substrate: NCCc1ccccc1; assay: as §1; method in brief: as §2
[8] = substrate: NCCCc1ccccc1; assay: as §1; method in brief: as §2
[9] = substrate: NCCCCc1ccccc1; assay: as §1; method in brief: as §2
[10] = substrate: Cc1ccc(CN)cc1F; assay: as §1; method in brief: as §2
[11] = substrate: NCc1cccc(CNC(=O)CI)c1; assay: (§3) Binding affinity to mouse SSAO
Method in brief: (§4)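 Mouse adipose membranes (1 µg protein/assay) assayed by Amplex Red/HRP H2O2 fluorimetry, 0.2 mol/L phosphate pH 7.4, 37 °C, 50 min, semicarbazide-insensitive signal subtracted. Km and Vmax by nonlinear Michaelis-Menten fitting; means of four independent measurements.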

[12] = substrate: NCc1ccccc1; assay: as §3; method in brief: as §4
[13] = substrate: NCCc1ccc(F)cc1; assay: as §3; method in brief: as §4
[14] = substrate: NCc1ccc(F)cc1; assay: as §3; method in brief: as §4
[15] = substrate: C=CCOC(=O)NCc1cccc(CN)c1; assay: as §3; method in brief: as §4
[16] = substrate: NCc1cccc(CNC(=O)c2ccccc2)c1; assay: as §3; method in brief: as §4
[17] = substrate: NCCc1ccccc1; assay: as §3; method in brief: as §4
[18] = substrate: NCCCc1ccccc1; assay: as §3; method in brief: as §4
[19] = substrate: NCCCCc1ccccc1; assay: as §3; method in brief: as §4
[20] = substrate: Cc1ccc(CN)cc1F; assay: as §3; method in brief: as §4

Row | Protein | Km [1] | Km [2] | Km [3] | Km [4] | Km [5] | Km [6] | Km [7] | Km [8] | Km [9] | Km [10] | Km [11] | Km [12] | Km [13] | Km [14] | Km [15] | Km [16] | Km [17] | Km [18] | Km [19] | Km [20]
1 | B1 | 525 µM | 224 µM | 1900 µM | 205 µM | 569 µM | 630 µM | 3720 µM | 1670 µM | 280 µM | 405 µM |  |  |  |  |  |  |  |  |  | 
2 | B2 |  |  |  |  |  |  |  |  |  |  | 29.8 µM | 15.4 µM | 88.8 µM | 15.7 µM | 11.5 µM | 12.8 µM | 34.8 µM | 27 µM | 11.3 µM | 14.8 µM
